# Measurements from ChEMBL document CHEMBL1121614, “Synthesis and antiallergy activity of 4-oxopyrano[3,2-b]indoles” (1980).
# Active and inactive are the calls of the source. The calls are words filed in the database; no cut-off is given here.
# Assays:
# [1] = system: Rattus norvegicus; test: Inhibition of rat passive cutaneous anaphylaxis at 5.0 mg/kg dose after peroral administration; type: functional; settings: route oral
# Method in brief: (§1)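 Rats were sensitized by intradermal injection of antiserum dilutions at several back sites. Drug was suspended in 1% gum tragacanth in saline and given po or ip 10–15 min before challenge with iv ovalbumin (1 mg in 1 mL saline with 0.25% Evans blue). At 30 min the wheal's mean orthogonal diameter was measured. Diameter was plotted against antiserum level and extrapolated to zero. Five rats per group.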
# [2] = system: Rattus norvegicus; test: Inhibition of rat passive cutaneous anaphylaxis at 1.0 mg/kg dose after intraperitoneal administration; type: functional; settings: ip; method in brief: as §1
# [3] = system: Rattus norvegicus; test: Inhibition of rat passive cutaneous anaphylaxis at 5.0 mg/kg dose after intraperitoneal administration; type: functional; settings: ip; method in brief: as §1
# [4] = system: Rattus norvegicus; test: The compound was tested for inhibition of rat passive cutaneous anaphylaxis at 10 mg/kg dose after intraperitoneal administration; type: functional; settings: ip
# [5] = system: Rattus norvegicus; test: The compound was tested for inhibition of rat passive cutaneous anaphylaxis at 1.0 mg/kg dose after peroral administration; type: functional; settings: route oral; method in brief: as §1
# [6] = system: Rattus norvegicus; test: The compound was tested for inhibition of rat passive cutaneous anaphylaxis at 1 mg/kg dose after iv administration; type: functional
# Method in brief: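 Rat PCA by the iv route. Antiserum dilutions were injected intradermally on the back 48 h before iv challenge with 1 mg ovalbumin in 1 mL saline plus 0.25% Evans blue. Compound was dissolved, if needed, in slight molar excess NaHCO3 and diluted into the antigen solution. Wheal diameter was read at 30 min and extrapolated to zero antiserum by least squares. Groups of five.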
# [7] = system: Rattus norvegicus; test: The compound was tested for inhibition of rat passive cutaneous anaphylaxis at 2.0 mg/kg dose after peroral administration; type: functional; settings: route oral; method in brief: as §1
# [8] = system: Rattus norvegicus; test: The compound was tested for inhibition of rat passive cutaneous anaphylaxis at 5.0 mg/kg dose after peroral administration; O means inactive; type: functional, organism-based; set-up: dose 5 mg/kg; method in brief: as §1
# [9] = system: Rattus norvegicus; test: The compound was tested for inhibition of rat passive cutaneous anaphylaxis at 2.0 mg/kg dose after intraperitoneal administration; type: functional; settings: ip
SMILES,inhibition in vivo at 5 mg/kg [1],inhibition in vivo at 1 mg/kg [2],inhibition in vivo at 5 mg/kg [3],further results
Cn1c2ccccc2c2oc(-c3nn[nH]n3)cc(=O)c21,39%,87%,100%,–
CCn1c2ccccc2c2oc(C(=O)Nc3nn[nH]n3)cc(=O)c21,1%,12%,100%,–
Cn1c2ccccc2c2oc(C(=O)O)cc(=O)c21,96%,30%,100%,–
O=C1c2ccccc2S(=O)(=O)c2cc(-c3nn[nH]n3)ccc21 [DOXANTRAZOLE],50%,33%,–,inhibition in vivo at 10 mg/kg [4]: 97%
O=c1cc(-c2nn[nH]n2)oc2c3ccccc3n(-c3ccccc3)c12,32%,61%,100%,–
Cn1c2ccc(Cl)cc2c2oc(C(=O)Nc3nn[nH]n3)cc(=O)c21,6%,38%,100%,–
Cn1c2ccc(Cl)cc2c2oc(C(=O)O)cc(=O)c21,2%,–,23%,–
Cn1c2c([N+](=O)[O-])cc([N+](=O)[O-])cc2c2oc(C(=O)O)cc(=O)c21,0%,–,0%,–
CCn1c2ccccc2c2oc(-c3nn[nH]n3)cc(=O)c21,70%,100%,100%,–
Cn1c2c([N+](=O)[O-])cc([N+](=O)[O-])cc2c2oc(C(=O)Nc3nn[nH]n3)cc(=O)c21,–,–,48%,–
O=C(Nc1nn[nH]n1)c1cc(=O)c2c(o1)c1ccccc1n2-c1ccccc1,7%,–,0%,–
Cn1c2ccc(Cl)cc2c2oc(-c3nn[nH]n3)cc(=O)c21,33%,46%,100%,–
Cn1c2ccccc2c2oc(C(=O)Nc3nn[nH]n3)cc(=O)c21,0%,28%,100%,–
Cn1c2ccc([N+](=O)[O-])cc2c2oc(C(=O)Nc3nn[nH]n3)cc(=O)c21,–,42%,100%,inhibition in vivo at 1 mg/kg [5]: 15%
O=C(O)c1cc(=O)c2c(o1)c1ccccc1n2-c1ccccc1,–,13%,–,inhibition in vivo at 1 mg/kg [6]: 100%; inhibition in vivo at 2 mg/kg [7]: 0%
CCn1c2ccccc2c2oc(C(=O)O)cc(=O)c21,–,0%,–,inhibition in vivo at 1 mg/kg [6]: 100%; inhibition in vivo at 2 mg/kg [7]: 22%
Cc1ccc2c(c1)c1oc(-c3nn[nH]n3)cc(=O)c1n2C,56%,25%,100%,–
Cc1ccc2c(c1)c1oc(C(=O)O)cc(=O)c1n2C,–,18%,–,inhibition in vivo at 2 mg/kg [7]: 11%
Cn1c2ccc([N+](=O)[O-])cc2c2oc(C(=O)O)cc(=O)c21,0%,1%,100%,–
Cc1ccc2c(c1)c1oc(C(=O)Nc3nn[nH]n3)cc(=O)c1n2C,0%,33%,100%,–
O=C(O)c1cc(=O)c2c(OCC(O)COc3cccc4oc(C(=O)O)cc(=O)c34)cccc2o1 [CROMOLYN SODIUM],–,–,–,inhibition [8]: inactive; inhibition in vivo at 2 mg/kg [9]: 50%; inhibition in vivo at 10 mg/kg [4]: 89%
